CSC inhib: cancer stem cell inhibition; cancer stem cell-like cells viability, luminescence; inhibition, % at 7.5 µM; 1.1% of 300,000 active; AID 2717; in the data active = inhibition above about 75%; tested in HMLE shEcad cells
SKKanGAS inh: blocks kanamycin growth of S. pyogenes SKKanGAS strain; BacTiter-Glo, 6 h; inhibition, % at 7.5 µM; 1.3% of 300,000 active; AID 1662;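 active = mean replicate score, as percent of positive control median, at least 50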;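 also: strain carries kanamycin resistance gene driven by streptokinase promoter and grows in 40 µg/ml kanamycin; loss of luminescence reflects streptokinase promoter inhibition or plain growth inhibition; 0% = median of DMSO wells and 100% = positive control at its reference dose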
Beta apoptosis: blocks beta cell apoptosis; INS-1E cytokine-induced death, ATP luminescence, 48 h; percent of positive-control rescue, neutral wells zero; protection from apoptosis, % (test concentration not listed); 0.8% of 300,000 active;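 active = Every replicate reaches about 75%, or at least half do and their mean reaches it too, limit read from the data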;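 also: 0% = cytokine-treated negative control wells and 100% = positive control rescue; higher means more ATP so stronger rescue from cytokine killing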
T cruzi inh: blocks replication of Trypanosoma cruzi; T. cruzi beta-gal in NIH3T3, luminescence, 90 h; inhibition, % (no concentration beside the values); 1.4% of 300,000 active; AID 1885;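 active = mean inhibition across valid replicates above about 55%, limit read from the data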;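 also: signal also drops with host cell toxicity which is not excluded here; 0% = plate median of DMSO wells and 100% = zero luminescence signal; higher percent means less beta-gal luminescence so fewer parasites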
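Assay system: NIH/3T3 host cells with β-galactosidase reporter T. cruzi; input: 5,000 host fibroblasts per well; compound: single 50 nL compound addition per well in DMSO; timing: ≥90 h infection period, 3 h prior cell attachment; measured by: GalScreen β-gal luminescence, detergent lysis, 60 min; evaluation: percent inhibition of parasite-derived β-gal signal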
Calb FLC: C. albicans growth modulation with fluconazole. C. albicans CaCi-2 (fluconazole-resistant clinical isolate) + fluconazole, Alamar Blue growth, 48 h. growth inhibition, % (no concentration beside the values). 0.57% of 300,000 active. AID 1979;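 active = growth inhibition above about 58% in most replicates, limit read from the data, passing the limit was not always enough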;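 also: all wells also contain fluconazole at 8 µg/ml as a sub-toxic cotreatment; 0% = median of DMSO wells and 100% = median of geldanamycin control wells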
Mdm2 MdmX PPI: inhibitors of human Mdm2/MdmX interaction; 3% of 330,000 active; inhibition, % at 8 µM; O15151+Q00987; SaOS-2 split-luciferase Mdm2/MdmX complementation, luminescence; AID 485346;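 active = inhibition of at least 50% at 8 µM in the primary screen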
Mdm2-MdmX conf: confirmation of human Mdm2/MdmX interaction inhibitors. shares compounds with Mdm2 MdmX PPI. Mdm2-MdmX binding, luminescent assay. inhibition, % at 8 µM. 55% of 10,000 active. AID 489028; in the data active = inhibition above about 40%
Full FLuc ctr: inhibits full-length luciferase, flagging false Mdm2/MdmX hits; SaOS-2 full-length luciferase counterscreen, luminescence; shares compounds with Mdm2 MdmX PPI; 77% of 6,200 active; inhibition, % at 8 µM; AID 504607;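 active = mean inhibition at 8 µM reaching about 37%, which flags the compound as non-specific, limit read from the data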;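 also: p53-null SaOS-2 cells with luciferase driven by a doxycycline-inducible promoter; compound on cells about two nights before reading with doxycycline added after day one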
Starred values were filed as active, the others as inactive; ? = inconclusive; / = no result shown. Only some compounds are listed: those with a hit (about 5.7% of all), similar ones and a draw of the others.

SMILES | CSC inhib | SKKanGAS inh | Beta apoptosis | T cruzi inh | Calb FLC | Mdm2 MdmX PPI | Mdm2-MdmX conf | Full FLuc ctr
COc1ccc(OCCCCc2c(C)n[nH]c2C)cc1 | / | -4 | / | 4 | 1 | 14 | / | /
CCOC(=O)c1ccccc1NC(=O)c1cn(-c2ccc(C)c(C)c2)c(=O)c2ccccc12 | 7 | 33 | 8 | 32 | 4 | 69* | 29 | /
Cc1cc(C)c2nc(NNC(=O)c3cc(-c4cccs4)nc4ccccc34)sc2c1 | 97* | 89* | / | 46 | 82* | 77* | 68* | 57*
CCC(=O)NC(c1ccc(Cl)cc1Cl)c1ccc2cccnc2c1O (configuration not stated) | 104* | 64* | 104* | 67* | 107* | 78* | 87* | 20
Cc1nc(N2CCCCC2)sc1C(=O)c1ccc(Cl)c([N+](=O)[O-])c1 | 58 | 0 | 4 | 14 | 9 | 69* | 24 | /
O=C(/C=C/c1ccco1)NC(=S)Nc1ccc(O)c(-c2nc3ccccc3s2)c1 | / | 4 | 40 | -13 | -5 | 77* | 32 | 72*
COc1ccc2c(c1)c(=O)oc1cc(OCC(=O)NC3CC3)ccc12 | / | -2 | 1 | -4 | -6 | 53* | -18 | /
N#CCC(=O)NNC(=S)NC(=O)C(c1ccccc1)c1ccccc1 | -4 | 27 | 5 | -3 | -6 | -12 | / | /
C[C@@H](C(=O)Nc1ccc2c(c1)OCCO2)n1c(=O)[nH]c2ccccc2c1=O | 16 | -6 | / | -6 | -2 | 62* | 81* | 76*
COc1ccc(NC(=O)Cc2nnc(SCC(=O)NC3CCCC3)n2C)cc1 | 4 | 2 | -12 | -7 | 2 | -8 | / | /
O=C(NCc1ccc(F)cc1)C(=O)Nc1nc(C23CC4CC(CC(C4)C2)C3)cs1 | 75* | 109* | 31 | 25 | 3 | 59* | 30 | /
COc1ccccc1CNC(=S)NCc1ccc(F)cc1 | -21 | 7 | -1 | -11 | -13 | -6 | / | /
CCOc1cccc(-c2nnc3sc(-c4cc(OC)c(OC)c(OC)c4)nn23)c1 | 6 | 5 | 6 | 22 | -2 | 61* | 15 | /
CCOc1ccc(-n2nnnc2SCC(=O)c2ccccc2)cc1 | 21 | 8 | -9 | -8 | 2 | 68* | 15 | /
O=C(CN1C(=O)C2CCCCC2C1=O)Nc1cc(C(F)(F)F)ccc1N1CCCC1 (configuration not stated) | -3 | 0 | -4 | -10 | -12 | 15 | / | /
COCCn1c(C)cc(C(=O)CSc2nnnn2C2CCCC2)c1C | -14 | / | 0 | / | / | 72* | 80* | 79*
Cn1c2ccccc2c(=O)c2ccc(C#Cc3ccccn3)cc21 | 28 | 2 | 16 | 50 | 1 | -38 | / | /
Cc1sc2ncnc(N3CCC(C(=O)Nc4ccc(Cl)c(Cl)c4)CC3)c2c1C | 70 | / | 10 | / | / | 41 | / | /
FC(F)(F)c1cccc(-c2nc3nc(Cl)c(Cl)nc3[nH]2)c1 | 76* | ? | 99* | -2 | 28 | 80* | 75* | 69*
Cc1ccc(S(=O)(=O)Nc2cccc(-c3ccc4nncn4n3)c2)cc1 | 3 | 8 | 12 | 15 | 0 | 63* | 78* | 66*
CCOC(=O)c1c(NC(C)=O)sc2c(OC)c(Br)ccc12 | -8 | 8 | 3 | 2 | -4 | 21 | / | /
COc1ccc(OC)c(NC(=O)c2cc(OC(C)=O)cc(C(=O)Nc3cc(OC)ccc3OC)c2)c1 | 0 | 27 | 18 | 43 | 2 | 56* | 13 | /
O=C(CN1C(=O)NC2(CCCC2)C1=O)N1CCN(S(=O)(=O)c2ccc(Cl)c(C(F)(F)F)c2)CC1 | -12 | -1 | 1 | -3 | 9 | 22 | / | /
C/C(=N\NC(=O)c1ccc(N)cc1)C1CC1 | -2 | -2 | 1 | -1 | -7 | -8 | / | /
O=C(C1CCC(CNS(=O)(=O)c2ccccc2)CC1)N1CCOCC1 (configuration not stated) | -19 | -8 | -7 | -7 | -14 | 19 | / | /

High-throughput results: PubChem, several laboratories
